Source: ChEMBL document CHEMBL2417369, “Synthesis and evaluation of heteroaryl substituted diazaspirocycles as scaffolds to probe the ATP-binding site of protein kinases” (Bioorg Med Chem, 2013)

Tests used:
[1] = molecular target: Fibroblast growth factor receptor 3 (Homo sapiens) (UniProt P22607); assay: Inhibition of FGFR3 (unknown origin) at 30 uM by microfluidic mobility shift assay relative to control
Outline: (§1)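 Single-point screen at 30 µM test compound across a 24-kinase panel in a microfluidic assay format. ATP was set near each enzyme's Km,[ATP]. […] The pan-AGC inhibitor H-89 served as an internal control on every assay plate.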

[2] = molecular target: Tyrosine-protein kinase ABL2 (Homo sapiens) (UniProt P42684); assay: Inhibition of ARG (unknown origin) at 30 uM by microfluidic mobility shift assay relative to control; outline: as §1
Tyrosine-protein kinase ABL2 (Homo sapiens), sequence (P42684 whole entry): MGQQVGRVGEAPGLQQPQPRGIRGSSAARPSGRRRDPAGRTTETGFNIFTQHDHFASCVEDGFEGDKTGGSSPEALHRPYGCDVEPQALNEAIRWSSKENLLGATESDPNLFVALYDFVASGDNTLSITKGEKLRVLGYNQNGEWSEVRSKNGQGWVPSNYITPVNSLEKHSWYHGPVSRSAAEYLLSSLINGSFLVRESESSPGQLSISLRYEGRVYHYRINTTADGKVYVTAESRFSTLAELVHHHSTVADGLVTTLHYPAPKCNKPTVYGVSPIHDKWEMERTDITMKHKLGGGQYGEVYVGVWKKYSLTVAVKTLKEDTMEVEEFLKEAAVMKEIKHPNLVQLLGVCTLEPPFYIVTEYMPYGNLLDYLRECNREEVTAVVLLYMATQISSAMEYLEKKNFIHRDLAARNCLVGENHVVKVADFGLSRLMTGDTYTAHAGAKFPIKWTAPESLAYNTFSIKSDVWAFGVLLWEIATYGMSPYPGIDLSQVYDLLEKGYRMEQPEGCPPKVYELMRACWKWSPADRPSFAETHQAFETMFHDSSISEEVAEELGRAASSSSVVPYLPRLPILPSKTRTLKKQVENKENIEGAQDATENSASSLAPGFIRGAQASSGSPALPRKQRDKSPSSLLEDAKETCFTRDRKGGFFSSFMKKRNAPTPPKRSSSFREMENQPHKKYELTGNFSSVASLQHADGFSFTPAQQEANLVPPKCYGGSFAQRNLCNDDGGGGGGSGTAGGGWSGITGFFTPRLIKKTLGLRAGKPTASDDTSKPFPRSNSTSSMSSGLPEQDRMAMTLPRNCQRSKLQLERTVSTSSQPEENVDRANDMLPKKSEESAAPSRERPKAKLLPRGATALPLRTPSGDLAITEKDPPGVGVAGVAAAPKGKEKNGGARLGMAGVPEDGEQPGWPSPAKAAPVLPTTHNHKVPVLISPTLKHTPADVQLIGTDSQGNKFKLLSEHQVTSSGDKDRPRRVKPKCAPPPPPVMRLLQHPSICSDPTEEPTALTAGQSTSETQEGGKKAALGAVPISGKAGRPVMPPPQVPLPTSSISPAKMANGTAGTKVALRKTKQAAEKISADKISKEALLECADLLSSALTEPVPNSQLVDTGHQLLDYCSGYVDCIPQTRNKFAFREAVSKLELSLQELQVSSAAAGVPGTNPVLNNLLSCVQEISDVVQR

[3] = species: Homo sapiens; assay: Inhibition of CAMK2 (unknown origin) at 30 uM by microfluidic mobility shift assay relative to control; outline: as §1
[4] = molecular target: Rho-associated protein kinase 2 (Homo sapiens) (UniProt O75116); assay: Inhibition of ROCK2 (unknown origin) at 30 uM by microfluidic mobility shift assay relative to control
Rho-associated protein kinase 2 (Homo sapiens), sequence (O75116 whole entry, looked up): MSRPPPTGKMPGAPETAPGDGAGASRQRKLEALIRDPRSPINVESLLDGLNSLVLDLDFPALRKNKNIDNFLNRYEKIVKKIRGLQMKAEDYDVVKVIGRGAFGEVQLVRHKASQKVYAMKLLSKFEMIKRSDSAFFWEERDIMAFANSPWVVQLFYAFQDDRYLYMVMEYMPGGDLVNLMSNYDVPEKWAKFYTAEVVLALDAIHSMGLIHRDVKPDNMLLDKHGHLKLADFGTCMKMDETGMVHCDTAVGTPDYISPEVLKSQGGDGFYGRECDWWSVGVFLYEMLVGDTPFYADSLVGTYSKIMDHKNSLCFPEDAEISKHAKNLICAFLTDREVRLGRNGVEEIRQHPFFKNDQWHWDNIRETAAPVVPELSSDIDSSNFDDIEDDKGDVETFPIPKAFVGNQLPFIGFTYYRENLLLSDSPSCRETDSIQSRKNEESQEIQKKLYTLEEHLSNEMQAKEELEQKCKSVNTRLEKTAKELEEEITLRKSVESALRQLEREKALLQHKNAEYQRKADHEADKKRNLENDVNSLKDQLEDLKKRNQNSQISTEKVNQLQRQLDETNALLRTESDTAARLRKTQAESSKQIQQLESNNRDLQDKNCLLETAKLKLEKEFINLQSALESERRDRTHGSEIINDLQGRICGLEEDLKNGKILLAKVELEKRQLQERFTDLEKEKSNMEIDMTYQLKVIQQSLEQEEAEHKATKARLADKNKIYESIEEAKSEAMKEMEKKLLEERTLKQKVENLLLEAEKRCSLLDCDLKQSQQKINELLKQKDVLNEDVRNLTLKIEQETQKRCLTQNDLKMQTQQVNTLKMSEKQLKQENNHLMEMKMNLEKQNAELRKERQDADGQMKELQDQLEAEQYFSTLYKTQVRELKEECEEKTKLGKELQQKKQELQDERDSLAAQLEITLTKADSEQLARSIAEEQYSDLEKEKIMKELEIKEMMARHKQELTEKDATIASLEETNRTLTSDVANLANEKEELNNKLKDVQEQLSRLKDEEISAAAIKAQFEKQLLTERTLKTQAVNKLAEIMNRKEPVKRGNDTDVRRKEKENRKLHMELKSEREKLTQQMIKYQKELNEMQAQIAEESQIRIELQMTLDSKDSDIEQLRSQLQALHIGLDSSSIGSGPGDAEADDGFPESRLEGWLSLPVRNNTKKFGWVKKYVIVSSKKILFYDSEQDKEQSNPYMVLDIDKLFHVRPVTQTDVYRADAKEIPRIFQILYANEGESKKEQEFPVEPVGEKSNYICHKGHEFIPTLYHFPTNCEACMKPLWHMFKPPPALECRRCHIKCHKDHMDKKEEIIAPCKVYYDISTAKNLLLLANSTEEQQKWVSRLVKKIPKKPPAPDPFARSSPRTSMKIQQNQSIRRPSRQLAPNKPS
Outline: (§2)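 Single-point screen against a 24-kinase panel in a commercial microfluidic assay format. Compounds were tested at 30 µM, with ATP at approximately the Km,[ATP] of each enzyme. H-89 was included on each assay plate as an internal control.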

[5] = molecular target: T1, Protein kinase C zeta type (Homo sapiens) (UniProt Q05513); assay: Inhibition of PKCzeta (unknown origin) at 30 uM by microfluidic mobility shift assay relative to control; outline: as §2
T1 sequence (whole entry): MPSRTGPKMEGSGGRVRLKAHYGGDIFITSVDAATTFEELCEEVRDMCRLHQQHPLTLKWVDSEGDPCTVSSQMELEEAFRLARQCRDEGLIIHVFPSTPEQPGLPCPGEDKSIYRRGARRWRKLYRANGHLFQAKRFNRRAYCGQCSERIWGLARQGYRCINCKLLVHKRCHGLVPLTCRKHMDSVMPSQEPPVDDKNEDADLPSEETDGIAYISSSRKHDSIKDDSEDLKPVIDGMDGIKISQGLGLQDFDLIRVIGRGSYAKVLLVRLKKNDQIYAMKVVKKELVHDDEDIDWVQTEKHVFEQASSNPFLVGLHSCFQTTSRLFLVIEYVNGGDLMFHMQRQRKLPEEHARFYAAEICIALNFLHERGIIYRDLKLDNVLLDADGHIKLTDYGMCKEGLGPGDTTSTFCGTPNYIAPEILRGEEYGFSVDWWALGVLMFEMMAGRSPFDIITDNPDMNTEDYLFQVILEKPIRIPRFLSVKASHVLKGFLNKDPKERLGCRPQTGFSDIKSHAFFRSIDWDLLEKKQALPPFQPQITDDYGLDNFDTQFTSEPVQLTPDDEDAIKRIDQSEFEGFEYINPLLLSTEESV

[6] = molecular target: Protein kinase C gamma type (Homo sapiens) (UniProt P05129); assay: Inhibition of PKCgamma (unknown origin) at 30 uM by microfluidic mobility shift assay relative to control; outline: as §2
[7] = molecular target: Protein kinase C beta type (Homo sapiens) (UniProt P05771); assay: Inhibition of PKCbeta-1 (unknown origin) at 30 uM by microfluidic mobility shift assay relative to control; outline: as §1
Protein kinase C beta type (Homo sapiens), sequence (P05771 2-671 limits assumed): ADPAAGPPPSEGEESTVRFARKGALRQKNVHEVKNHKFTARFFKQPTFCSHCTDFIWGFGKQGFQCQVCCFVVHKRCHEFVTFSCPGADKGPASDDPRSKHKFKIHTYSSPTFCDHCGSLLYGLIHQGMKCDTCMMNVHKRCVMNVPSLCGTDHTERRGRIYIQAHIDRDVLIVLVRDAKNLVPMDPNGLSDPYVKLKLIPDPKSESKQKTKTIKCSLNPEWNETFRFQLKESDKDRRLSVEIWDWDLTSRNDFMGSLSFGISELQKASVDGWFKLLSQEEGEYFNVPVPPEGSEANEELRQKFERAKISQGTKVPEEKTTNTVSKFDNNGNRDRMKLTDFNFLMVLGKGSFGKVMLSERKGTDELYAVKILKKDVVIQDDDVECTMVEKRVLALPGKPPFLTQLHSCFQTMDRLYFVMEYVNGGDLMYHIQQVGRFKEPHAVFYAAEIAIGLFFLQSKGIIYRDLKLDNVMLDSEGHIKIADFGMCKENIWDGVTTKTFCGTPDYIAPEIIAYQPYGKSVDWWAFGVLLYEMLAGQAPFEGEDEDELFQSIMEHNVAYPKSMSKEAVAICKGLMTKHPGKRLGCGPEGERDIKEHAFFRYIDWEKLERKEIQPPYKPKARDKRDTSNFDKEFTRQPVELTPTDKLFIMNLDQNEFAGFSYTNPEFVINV

[8] = molecular target: T2, Serine/threonine-protein kinase Chk1 (Homo sapiens, UniProt O14757); assay: Inhibition of CHK1 (unknown origin) by Z'-Lyte assay
T2 sequence (O14757 whole entry): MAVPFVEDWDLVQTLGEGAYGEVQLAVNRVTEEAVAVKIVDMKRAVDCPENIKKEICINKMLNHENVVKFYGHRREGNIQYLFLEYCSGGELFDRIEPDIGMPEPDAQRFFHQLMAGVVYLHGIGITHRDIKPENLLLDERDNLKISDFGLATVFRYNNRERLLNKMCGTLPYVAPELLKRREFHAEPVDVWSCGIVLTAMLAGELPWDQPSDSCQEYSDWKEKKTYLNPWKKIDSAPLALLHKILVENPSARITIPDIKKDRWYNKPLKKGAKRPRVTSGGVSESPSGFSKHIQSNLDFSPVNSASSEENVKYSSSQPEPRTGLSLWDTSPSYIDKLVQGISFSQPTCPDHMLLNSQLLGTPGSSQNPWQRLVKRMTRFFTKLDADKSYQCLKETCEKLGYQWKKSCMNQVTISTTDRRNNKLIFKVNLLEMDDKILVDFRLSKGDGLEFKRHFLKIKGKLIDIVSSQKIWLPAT
Outline: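 CHK1 IC50 was obtained by titration in the Z'-Lyte assay format, run as an outsourced screening service.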

[9] = molecular target: Casein kinase I isoform delta (Homo sapiens, UniProt P48730); assay: Inhibition of CK1delta (unknown origin) by microfluidic mobility shift assay
[10] = molecular target: Proto-oncogene tyrosine-protein kinase Src (Homo sapiens, UniProt P12931); assay: Inhibition of SRC (unknown origin) by microfluidic mobility shift assay
[11] = molecular target: Tyrosine-protein kinase Lck (Homo sapiens, UniProt P06239); assay: Inhibition of LCK (unknown origin) by microfluidic mobility shift assay
[12] = molecular target: Tyrosine-protein kinase Lyn (Homo sapiens, UniProt P07948); assay: Inhibition of LYN (unknown origin) by microfluidic mobility shift assay
[13] = molecular target: Tyrosine-protein kinase Fyn (Homo sapiens, UniProt P06241); assay: Inhibition of FYN (unknown origin) by microfluidic mobility shift assay
[14] = molecular target: Tyrosine-protein kinase ABL1 (Homo sapiens, UniProt P00519); assay: Inhibition of ABL (unknown origin) by microfluidic mobility shift assay
[15] = molecular target: Glycogen synthase kinase-3 beta (Homo sapiens, UniProt P49841); assay: Inhibition of GSK3beta (unknown origin) by microfluidic mobility shift assay
[16] = molecular target: Mitogen-activated protein kinase 1 (Homo sapiens, UniProt P28482); assay: Inhibition of ERK2 (unknown origin) by microfluidic mobility shift assay
Mitogen-activated protein kinase 1, sequence (P28482 whole entry): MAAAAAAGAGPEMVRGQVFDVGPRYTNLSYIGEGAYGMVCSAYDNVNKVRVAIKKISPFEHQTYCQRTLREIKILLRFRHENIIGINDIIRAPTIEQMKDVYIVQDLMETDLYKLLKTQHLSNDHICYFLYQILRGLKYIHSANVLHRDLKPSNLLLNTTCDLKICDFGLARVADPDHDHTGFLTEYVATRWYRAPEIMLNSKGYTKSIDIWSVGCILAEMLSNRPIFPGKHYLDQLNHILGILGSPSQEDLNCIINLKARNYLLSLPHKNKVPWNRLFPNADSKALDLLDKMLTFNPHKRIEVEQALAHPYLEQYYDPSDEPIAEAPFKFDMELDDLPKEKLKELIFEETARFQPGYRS

[17] = molecular target: Mitogen-activated protein kinase 3 (Homo sapiens, UniProt P27361); assay: Inhibition of ERK1 (unknown origin) by microfluidic mobility shift assay
[18] = molecular target: Serine/threonine-protein kinase Chk2 (Homo sapiens, UniProt O96017); assay: Inhibition of CHK2 (unknown origin) by microfluidic mobility shift assay
[19] = molecular target: MAP kinase-activated protein kinase 5 (Homo sapiens, UniProt Q8IW41); assay: Inhibition of PRAK (unknown origin) by microfluidic mobility shift assay
[20] = molecular target: Serine/threonine-protein kinase D2 (Homo sapiens, UniProt Q9BZL6); assay: Inhibition of PKD2 (unknown origin) by microfluidic mobility shift assay
[21] = Inhibition of MAPK (unknown origin) by microfluidic mobility shift assay; parameters: species or system Homo sapiens
[22] = molecular target: Ribosomal protein S6 kinase alpha-5 (Homo sapiens, UniProt O75582); assay: Inhibition of MSK1 (unknown origin) by microfluidic mobility shift assay
[23] = molecular target: RAC-beta serine/threonine-protein kinase (Homo sapiens, UniProt P31751); assay: Inhibition of AKT2 (unknown origin) by microfluidic mobility shift assay
[24] = molecular target: RAC-alpha serine/threonine-protein kinase (Homo sapiens, UniProt P31749); assay: Inhibition of AKT1 (unknown origin) by microfluidic mobility shift assay
[25] = molecular target: Hepatocyte growth factor receptor (Homo sapiens, UniProt P08581); assay: Inhibition of MET (unknown origin) by microfluidic mobility shift assay
[26] = molecular target: Protein kinase C zeta type (Homo sapiens, UniProt Q05513); assay: Inhibition of PKCzeta (unknown origin) by microfluidic mobility shift assay

Fibroblast growth factor receptor 3 (Homo sapiens), sequence (P22607 23-806 limits assumed): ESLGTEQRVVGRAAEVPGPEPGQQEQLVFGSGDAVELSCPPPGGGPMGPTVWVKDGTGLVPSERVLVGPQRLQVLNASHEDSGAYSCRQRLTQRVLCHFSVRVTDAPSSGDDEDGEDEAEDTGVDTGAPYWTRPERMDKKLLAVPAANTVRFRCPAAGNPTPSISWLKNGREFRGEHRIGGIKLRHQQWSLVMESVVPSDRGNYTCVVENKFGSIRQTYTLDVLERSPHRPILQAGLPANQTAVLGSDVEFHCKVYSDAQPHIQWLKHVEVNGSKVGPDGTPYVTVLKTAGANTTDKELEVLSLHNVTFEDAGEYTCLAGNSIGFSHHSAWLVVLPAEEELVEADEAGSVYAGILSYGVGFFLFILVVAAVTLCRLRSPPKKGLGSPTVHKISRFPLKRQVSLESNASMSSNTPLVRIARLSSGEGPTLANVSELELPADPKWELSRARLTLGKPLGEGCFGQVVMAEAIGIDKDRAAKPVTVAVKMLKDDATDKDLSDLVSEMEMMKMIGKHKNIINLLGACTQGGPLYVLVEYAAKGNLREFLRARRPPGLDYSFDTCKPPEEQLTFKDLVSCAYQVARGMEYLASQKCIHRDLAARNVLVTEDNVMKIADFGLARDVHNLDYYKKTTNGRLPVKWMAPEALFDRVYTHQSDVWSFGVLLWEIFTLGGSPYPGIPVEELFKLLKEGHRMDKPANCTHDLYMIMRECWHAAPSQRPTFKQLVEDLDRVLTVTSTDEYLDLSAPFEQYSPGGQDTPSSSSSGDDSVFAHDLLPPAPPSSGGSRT

Row | Structure (SMILES) | inhibition [1] [%] | inhibition [2] [%] | inhibition [3] [%] | inhibition [4] [%] | inhibition [5] [%] | inhibition [6] [%] | inhibition [7] [%] | IC50 [8] [µM] | IC50 [9] [µM] | IC50 [10] [µM] | IC50 [11] [µM] | IC50 [12] [µM] | IC50 [13] [µM] | IC50 [14] [µM] | IC50 [15] [µM] | IC50 [16] [µM] | IC50 [17] [µM] | IC50 [19] [µM] | IC50 [20] [µM] | IC50 [21] [µM] | also measured
1 | c1ccc(C2CCNC3(CCN(c4ncnc5[nH]cnc45)CC3)C2)cc1 (racemic) | 7 | 23 | 13 | 99 | 0 | 77 | 65 | – | – | – | – | – | – | – | – | – | – | – | – | – | –
2 | O=S(=O)(c1cccc2cnccc12)N1CCCC2(CCCNC2)C1 (configuration not stated) | – | – | – | – | – | – | – | 12.8 | – | – | – | – | – | – | – | – | – | – | – | – | –
3 | c1ccc(CC2CCC3(CCN(c4ncnc5[nH]cnc45)CC3)NC2)cc1 (racemic) | 10 | 18 | 9 | 78 | 0 | 53 | 38 | – | – | – | – | – | – | – | – | – | – | – | – | – | –
4 | c1nc(N2CCC3(CCCCN3)CC2)c2nc[nH]c2n1 | – | – | – | – | – | – | – | 18 | 238 | 150 | 113 | 178 | 158 | 126 | 138 | 47 | 60 | 226 | 46 | 103 | IC50 [18]: 41 µM; IC50 [22]: 5.3 µM; IC50 [23]: 66 µM; IC50 [24]: 14 µM
5 | c1nc(N2CCC3(CCCNC3)CC2)c2nc[nH]c2n1 | – | – | – | – | – | – | – | 1.8 | 97 | 18 | 20 | 14 | 26 | 7 | 55 | 38 | 37 | 41 | 1.3 | 19 | IC50 [25]: 183 µM; IC50 [26]: 74 µM; IC50 [22]: 0.7 µM; IC50 [23]: 9.5 µM; IC50 [24]: 1.6 µM
6 | c1ccc(CC2CCNC3(CCN(c4ncnc5[nH]cnc45)CC3)C2)cc1 (racemic) | 7 | 13 | 17 | 98 | 0 | 86 | 76 | – | – | – | – | – | – | – | – | – | – | – | – | – | –
